From ChEMBL document CHEMBL1142516, “Design, synthesis, and structure-affinity relationships of novel series of sialosides as CD22-specific inhibitors” (J Med Chem, 2008) come the findings set out here.

One assay concerns the target T1, B-cell receptor CD22 (Homo sapiens, UniProt P20273).
T1 sequence (P20273 whole entry): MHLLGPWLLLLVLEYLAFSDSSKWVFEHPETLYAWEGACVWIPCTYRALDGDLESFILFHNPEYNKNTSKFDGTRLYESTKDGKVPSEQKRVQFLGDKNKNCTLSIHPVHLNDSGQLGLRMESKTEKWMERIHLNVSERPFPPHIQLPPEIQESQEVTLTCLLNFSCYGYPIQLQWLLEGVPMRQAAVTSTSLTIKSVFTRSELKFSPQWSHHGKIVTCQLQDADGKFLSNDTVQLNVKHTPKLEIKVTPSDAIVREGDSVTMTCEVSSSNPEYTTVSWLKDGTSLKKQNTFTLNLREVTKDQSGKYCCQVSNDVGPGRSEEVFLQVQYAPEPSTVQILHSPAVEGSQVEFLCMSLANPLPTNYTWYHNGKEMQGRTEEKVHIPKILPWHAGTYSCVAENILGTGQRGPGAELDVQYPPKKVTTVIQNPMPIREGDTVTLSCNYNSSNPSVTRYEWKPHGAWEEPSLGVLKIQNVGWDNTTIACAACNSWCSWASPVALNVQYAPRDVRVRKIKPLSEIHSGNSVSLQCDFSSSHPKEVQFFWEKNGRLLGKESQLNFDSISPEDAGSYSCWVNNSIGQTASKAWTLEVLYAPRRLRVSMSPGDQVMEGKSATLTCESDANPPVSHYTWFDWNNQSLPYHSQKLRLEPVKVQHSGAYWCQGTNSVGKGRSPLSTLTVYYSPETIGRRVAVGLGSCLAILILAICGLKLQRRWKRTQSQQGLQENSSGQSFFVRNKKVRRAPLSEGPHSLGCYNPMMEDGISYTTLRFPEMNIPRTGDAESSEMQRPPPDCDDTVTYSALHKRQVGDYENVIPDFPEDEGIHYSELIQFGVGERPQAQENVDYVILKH
The assay can be described thus: Binding affinity to biotinylated human CD22-human IgG1 chimeric protein expressed in mouse J558LST6 cells by flow cytometry. It is filed as cell-based. The method in brief: (§1)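 IC50 from inhibition of CD22-Fc binding to alpha2,6-sialic acid on ST6GalI-transfected J558L mouse myeloma cells (J558LST6), incubated with CD22-Fc plus varied sialoside concentrations. Detection with Alexa Fluor 647-streptavidin, 30 min on ice, then flow cytometry. % binding = (A−B)/(C−B)×100 using MFI: A, sialoside sample; B, parent J558L; C, untreated J558LST6. IC50 taken as 50% binding inhibition; means of ≥3 independent determinations.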
(A flow cytometer gives signals particle by particle.)

A short description of assay [1]: Binding affinity to biotinylated mouse CD22-human IgG1 chimeric protein expressed in mouse J558LST6 cells by flow cytometry. The class given is cell-based. The method in brief:
as §1

As to `COc1ccc(O[C@@H]2O[C@H](CO[C@]3(C(=O)O)C[C@H](O)[C@@H](NC(=O)CO)[C@H]([C@H](O)[C@H](O)CNCC4CCCCC4)O3)[C@H](O)[C@H](O)[C@H]2O)cc1`, the figures for the half-maximal inhibitory concentration (IC50) (at B-cell receptor CD22; in assay [1]) were 37.7 µM and 9.5 µM, respectively.
For `COc1ccc(O[C@@H]2O[C@H](CO[C@]3(C(=O)O)C[C@H](O)[C@@H](NC(=O)CO)[C@H]([C@H](O)[C@H](O)CNCc4ccccc4)O3)[C@H](O)[C@H](O)[C@H]2O)cc1` the same measures were 123 µM and 25.7 µM.
For `COc1ccc(O[C@@H]2O[C@H](CO[C@]3(C(=O)O)C[C@H](O)[C@@H](NC(=O)CO)[C@H]([C@H](O)[C@H](O)CNC(=O)Cc4ccc(-c5cccc(O)c5)cc4)O3)[C@H](O)[C@H](O)[C@H]2O)cc1` the same measures were 4.3 µM and 2.9 µM.
In the same order, the values of `COc1ccc(O[C@@H]2O[C@H](CO[C@]3(C(=O)O)C[C@H](O)[C@@H](NC(=O)CO)[C@H]([C@H](O)[C@H](O)CNC(=O)CCCc4ccc5ccc6cccc7ccc4c5c67)O3)[C@H](O)[C@H](O)[C@H]2O)cc1` are 21.1 µM and 66.8 µM.
Regarding `COc1ccc(O[C@@H]2O[C@H](CO[C@]3(C(=O)O)C[C@H](O)[C@@H](NC(=O)CO)[C@H]([C@H](O)[C@H](O)CNCCCCc4ccc(-c5ccccc5)cc4)O3)[C@H](O)[C@H](O)[C@H]2O)cc1`, the IC50 on B-cell receptor CD22 came to 6.22 µM; in assay [1], 4.1 µM.
In the same order, the values of `COc1ccc(O[C@@H]2O[C@H](CO[C@]3(C(=O)O)C[C@H](O)[C@@H](NC(=O)CO)[C@H]([C@H](O)[C@H](O)CNCc4cc(OC)cc(OC)c4)O3)[C@H](O)[C@H](O)[C@H]2O)cc1` are 24.8 µM and 77.5 µM.
For `COc1ccc(O[C@@H]2O[C@H](CO[C@]3(C(=O)O)C[C@H](O)[C@@H](NC(=O)CO)[C@H]([C@H](O)[C@H](O)CNCc4ccc(-c5ccc(C(F)(F)F)cc5)cc4)O3)[C@H](O)[C@H](O)[C@H]2O)cc1` the same measures were 45 µM and 48 µM.
In the same order, the values of `COc1ccc(O[C@@H]2O[C@H](CO[C@]3(C(=O)O)C[C@H](O)[C@@H](NC(=O)CO)[C@H]([C@H](O)[C@H](O)CNC(=O)Cc4ccc(-c5ccccc5)cc4)O3)[C@H](O)[C@H](O)[C@H]2O)cc1` are 3.7 µM and 6.2 µM.
For `CCCCCC(=O)NC[C@@H](O)[C@@H](O)[C@@H]1O[C@@](OC[C@H]2O[C@@H](Oc3ccc(OC)cc3)[C@H](O)[C@@H](O)[C@H]2O)(C(=O)O)C[C@H](O)[C@H]1NC(=O)CO`, the IC50 at B-cell receptor CD22 is 40.9 µM; in assay [1], 88.5 µM.
As for `COc1ccc(O[C@@H]2O[C@H](CO[C@]3(C(=O)O)C[C@H](O)[C@@H](NC(=O)CO)[C@H]([C@H](O)[C@H](O)CNCCc4ccc(-c5ccccc5)cc4)O3)[C@H](O)[C@H](O)[C@H]2O)cc1`, the values for the half-inhibitory concentration (IC50) (on B-cell receptor CD22; in assay [1]) were 5.48 µM and 11.2 µM, respectively.
For `COc1ccc(O[C@@H]2O[C@H](CO[C@]3(C(=O)O)C[C@H](O)[C@@H](NC(=O)CO)[C@H]([C@H](O)[C@H](O)CNCc4ccc(-c5ccc(C)cc5)cc4)O3)[C@H](O)[C@H](O)[C@H]2O)cc1` the same measures were 9.83 µM and 27 µM.
With `COc1ccc(O[C@@H]2O[C@H](CO[C@]3(C(=O)O)C[C@H](O)[C@@H](NC(=O)CO)[C@H]([C@H](O)[C@H](O)CNC(=O)c4ccc5ccccc5c4)O3)[C@H](O)[C@H](O)[C@H]2O)cc1`, the values for the IC50 (at B-cell receptor CD22; in assay [1]) were 2.6 µM and 90 µM, respectively.
For `COc1ccc(O[C@@H]2O[C@H](CO[C@]3(C(=O)O)C[C@H](O)[C@@H](NC(=O)CO)[C@H]([C@H](O)[C@H](O)CNC(=O)c4ccc(-c5ccc(C(=O)O)cc5)cc4)O3)[C@H](O)[C@H](O)[C@H]2O)cc1` the same measures were 73.3 µM and 23.4 µM.
For `COc1ccc(O[C@@H]2O[C@H](CO[C@]3(C(=O)O)C[C@H](O)[C@@H](NC(=O)CO)[C@H]([C@H](O)[C@H](O)CNC(=O)C4CCCCC4)O3)[C@H](O)[C@H](O)[C@H]2O)cc1` the same measures were 16 µM and 65.3 µM.
For `COc1ccc(O[C@@H]2O[C@H](CO[C@]3(C(=O)O)C[C@H](O)[C@@H](NC(=O)CO)[C@H]([C@H](O)[C@H](O)CNC(=O)CCc4ccc(O)cc4)O3)[C@H](O)[C@H](O)[C@H]2O)cc1` the same measures were 7.65 µM and 139 µM.
Consider `COc1ccc(O[C@@H]2O[C@H](CO[C@]3(C(=O)O)C[C@H](O)[C@@H](NC(=O)CO)[C@H]([C@H](O)[C@H](O)CNCc4ccc(-c5cccc(C(=O)O)c5)cc4)O3)[C@H](O)[C@H](O)[C@H]2O)cc1`, for which the IC50 was 7.48 µM on B-cell receptor CD22 and 32.7 µM in assay [1].
In the same order, the values of `COc1ccc(O[C@@H]2O[C@H](CO[C@]3(C(=O)O)C[C@H](O)[C@@H](NC(=O)CO)[C@H]([C@H](O)[C@H](O)CNC(=O)Cc4ccc(-c5ccc(O)cc5)cc4)O3)[C@H](O)[C@H](O)[C@H]2O)cc1` are 0.9 µM and 1.7 µM.
Consider `COc1ccc(O[C@@H]2O[C@H](CO[C@]3(C(=O)O)C[C@H](O)[C@@H](NC(=O)CO)[C@H]([C@H](O)[C@H](O)CNC(=O)Cc4ccc5ccccc5c4)O3)[C@H](O)[C@H](O)[C@H]2O)cc1`, for which the IC50 was 1 µM at B-cell receptor CD22 and 24.7 µM in assay [1].
In the same order, the values of `COc1ccc(O[C@@H]2O[C@H](CO[C@]3(C(=O)O)C[C@H](O)[C@@H](NC(=O)CO)[C@H]([C@H](O)[C@H](O)CNCc4ccc(-c5ccc(O)cc5)cc4)O3)[C@H](O)[C@H](O)[C@H]2O)cc1` are 0.24 µM and 6.43 µM.
For `COc1ccc(O[C@@H]2O[C@H](CO[C@]3(C(=O)O)C[C@H](O)[C@@H](NC(=O)CO)[C@H]([C@H](O)[C@H](O)CNC(=O)c4ccc(-c5ccccc5)cc4)O3)[C@H](O)[C@H](O)[C@H]2O)cc1` the same measures were 1.1 µM and 52.9 µM.
In the same order, the values of `COc1ccc(O[C@@H]2O[C@H](CO[C@]3(C(=O)O)C[C@H](O)[C@@H](NC(=O)CO)[C@H]([C@H](O)[C@H](O)CNCc4ccc(-c5ccc(OC)cc5)cc4)O3)[C@H](O)[C@H](O)[C@H]2O)cc1` are 1.76 µM and 30 µM.
`COc1ccc(O[C@@H]2O[C@H](CO[C@]3(C(=O)O)C[C@H](O)[C@@H](NC(=O)CO)[C@H]([C@H](O)[C@H](O)CNCc4ccc(-c5ccc(C(=O)O)cc5)cc4)O3)[C@H](O)[C@H](O)[C@H]2O)cc1`: the IC50 worked out at 43 µM at B-cell receptor CD22 and 10 µM in assay [1].
For `COc1ccc(O[C@@H]2O[C@H](CO[C@]3(C(=O)O)C[C@H](O)[C@@H](NC(=O)CO)[C@H]([C@H](O)[C@H](O)CNCc4ccc(-c5cccc(O)c5)cc4)O3)[C@H](O)[C@H](O)[C@H]2O)cc1` the same measures were 1.73 µM and 16.5 µM.
For `COc1ccc(O[C@@H]2O[C@H](CO[C@]3(C(=O)O)C[C@H](O)[C@@H](NC(=O)CO)[C@H]([C@H](O)[C@H](O)CNC(=O)CCc4ccccc4)O3)[C@H](O)[C@H](O)[C@H]2O)cc1`, the half-inhibitory concentration (IC50) at B-cell receptor CD22 stood at 10.4 µM; in assay [1], 168 µM.
In the same order, the values of `COc1ccc(O[C@@H]2O[C@H](CO[C@]3(C(=O)O)C[C@H](O)[C@@H](NC(=O)CO)[C@H]([C@H](O)[C@H](O)CNC(=O)c4ccc(-c5cccc(C(=O)O)c5)cc4)O3)[C@H](O)[C@H](O)[C@H]2O)cc1` are 7.13 µM and 16.6 µM.
Regarding `COc1ccc(O[C@@H]2O[C@H](CO[C@]3(C(=O)O)C[C@H](O)[C@@H](NC(=O)CO)[C@H]([C@H](O)[C@H](O)CNCc4ccc(-c5ccccc5)cc4)O3)[C@H](O)[C@H](O)[C@H]2O)cc1`, the IC50 at B-cell receptor CD22 worked out at 0.47 µM; in assay [1], 16.3 µM.
For `COc1ccc(O[C@@H]2O[C@H](CO[C@]3(C(=O)O)C[C@H](O)[C@@H](NC(=O)CO)[C@H]([C@H](O)[C@H](O)CNC(=O)c4ccc(-c5ccc(O)cc5)cc4)O3)[C@H](O)[C@H](O)[C@H]2O)cc1` the same measures were 0.4 µM and 8.63 µM.
In the same order, the values of `COc1ccc(O[C@@H]2O[C@H](CO[C@]3(C(=O)O)C[C@H](O)[C@@H](NC(=O)CO)[C@H]([C@H](O)[C@H](O)CNC(=O)C(c4ccccc4)c4ccccc4)O3)[C@H](O)[C@H](O)[C@H]2O)cc1` are 8.85 µM and 63.5 µM.
For `COc1ccc(O[C@@H]2O[C@H](CO[C@]3(C(=O)O)C[C@H](O)[C@@H](NC(=O)CO)[C@H]([C@H](O)[C@H](O)CNCc4ccc(-c5ccccc5O)cc4)O3)[C@H](O)[C@H](O)[C@H]2O)cc1` the same measures were 0.23 µM and 12.5 µM.

The term IC50 denotes the concentration needed to halve the response being measured. High values mean lower potency, low ones higher potency.
